Compound activity (PubChem BioAssay)
Only some compounds are listed: those with a hit (about 5.7% of all), similar ones and a draw of the others.
Calb FLC – C. albicans growth modulation with fluconazole. C. albicans CaCi-2 (fluconazole-resistant clinical isolate) + fluconazole, Alamar Blue growth, 48 h. growth inhibition, % (test concentration not listed). 300,000 tested, 0.57% active. AID 1979;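 active means growth inhibition above about 58% in most replicates, limit read from the data, passing the limit was not always enough; inconclusive means exactly half the replicates above a set limit; inactive means most replicates below a set limit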;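 further: all wells also contain fluconazole at 8 µg/ml as a sub-toxic cotreatment; 0% = median of DMSO wells and 100% = median of geldanamycin control wells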
T cruzi repl – T. cruzi replication inhibition; T. cruzi beta-gal in NIH3T3, luminescence, 90 h; inhibition, % (no concentration beside the values); 300,000 tested, 1.4% active;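 active means mean inhibition across valid replicates above about 55%, limit read from the data; inconclusive means mean below that limit but half or more replicates reach it; inactive means mean below it, under half of replicates reach it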;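 further: signal also drops with host cell toxicity which is not excluded here; 0% = plate median of DMSO wells and 100% = zero luminescence signal; higher percent means less beta-gal luminescence so fewer parasites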
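Assay system: NIH/3T3 fibroblasts plus reporter T. cruzi. Amount: NIH/3T3 cells, 5,000 per well. Buffer or medium: DMEM, 2% fetal bovine serum. Doses: compound pinned at 50 nL/well, DMSO. Schedule: ≥90 h infection period, 3 h prior cell attachment. Signal: luminescent β-galactosidase signal after 60 min lysis. Read-out: parasite load inhibition, %.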
Mdm2-MdmX inh – disrupts the human Mdm2-MdmX interaction. O15151+Q00987. SaOS-2 split-luciferase Mdm2/MdmX complementation, luminescence. inhibition, % at 8 µM. 330,000 tested, 3% active;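 active means inhibition of at least 50% at 8 µM in the primary screen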
Beta apoptosis – beta cell apoptosis inhibition. INS-1E cytokine-induced death, ATP luminescence, 48 h; percent of positive-control rescue, neutral wells zero. protection from apoptosis, % (concentration not given with the values). 300,000 tested, 0.8% active. AID 435005;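 active means Every replicate reaches about 75%, or at least half do and their mean reaches it too, limit read from the data; inconclusive means At least half of replicates reach the limit but their mean does not; inactive means Under half of replicates reach the limit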;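 further: 0% = cytokine-treated negative control wells and 100% = positive control rescue; higher means more ATP so stronger rescue from cytokine killing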
SKKanGAS inh – inhibitors of SKKanGAS S. pyogenes growth in kanamycin (SK-promoter or general growth effect). BacTiter-Glo, 6 h. inhibition, % at 7.5 µM. 300,000 tested, 1.3% active. AID 1662;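 active means mean replicate score, as percent of positive control median, at least 50; inconclusive means mean below 50 but one replicate at or above 50; inactive means mean and every replicate below 50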;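 further: strain carries kanamycin resistance gene driven by streptokinase promoter and grows in 40 µg/ml kanamycin; loss of luminescence reflects streptokinase promoter inhibition or plain growth inhibition; 0% = median of DMSO wells and 100% = positive control at its reference dose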
CSC inhib – cancer stem cell inhibition. cancer stem cell-like cells viability, luminescence. inhibition, % at 7.5 µM. 300,000 tested, 1.1% active; in the data active means inhibition above about 75%; inconclusive means no clear call, values can overlap the other calls; tested in HMLE shEcad cells
Mdm2 MdmX conf – confirmation of human Mdm2/MdmX interaction inhibitors. shares compounds with Mdm2-MdmX inh. Mdm2-MdmX binding, luminescent assay. inhibition, % at 8 µM. 10,000 tested, 55% active; in the data active means inhibition above about 40%
Full FLuc ctr – counter-screen for Mdm2/MdmX inhibitors: full-length luciferase | inhibition, % at 8 µM | SaOS-2 full-length luciferase counterscreen, luminescence | shares compounds with Mdm2-MdmX inh | 6,200 tested, 77% active;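 active means mean inhibition at 8 µM reaching about 37%, which flags the compound as non-specific, limit read from the data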;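 further: p53-null SaOS-2 cells with luciferase driven by a doxycycline-inducible promoter; compound on cells about two nights before reading with doxycycline added after day one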
Starred values were filed as active, the others as inactive; ? = inconclusive; . = no result shown.

SMILES	Calb FLC	T cruzi repl	Mdm2-MdmX inh	Beta apoptosis	SKKanGAS inh	CSC inhib	Mdm2 MdmX conf	Full FLuc ctr
COc1cc(OC)cc(-c2nnc(NC(=O)CCS(=O)(=O)c3ccc(F)cc3)o2)c1	-6	-4	59*	-3	?	21	55*	65*
CCc1ccc(/C=C/c2c([N+](=O)[O-])c(=O)n(C)c(=O)n2C)cc1	-26	21	64*	2	50*	17	44*	40*
O=C(CNCCc1ccccc1)Nc1ccc(C(=O)N2CCCCC2)cc1	5	36	-4	-3	-3	7	.	.
COc1cc(C(=O)OCC(=O)NCc2ccc(F)cc2)ccc1OCC(C)C	0	-14	24	-2	-17	7	.	.
CCc1nnc(NC(=O)CSc2nc(-c3ccccc3)c(-c3ccccc3)o2)s1	5	6	55*	.	2	48	42*	92*
O=[N+]([O-])c1ccc(Oc2cccc(Br)c2)c2ccncc12	4	25	58*	3	1	22	18	.
c1ccc(C(c2nnnn2C2CCCC2)N2CCCCCC2)nc1 (stereo not drawn)	-9	-36	17	.	1	.	.	.
CC(NC(=O)CNC(=O)c1sc2ccccc2c1Cl)c1ccc(S(N)(=O)=O)cc1 (stereo not drawn)	-1	?	18	-3	3	5	.	.
COc1ccc(/C=N/Nc2cc(N3CCOCC3)ncn2)c(OC)c1	14	-8	28	1	-3	-15	.	.
CC(=O)N1CCOc2ccc(S(=O)(=O)N(C)c3cccc(C)c3)cc21	-5	8	-7	-4	-6	-5	.	.
COc1cccc(N2CCN(c3nc(-c4ccccc4C)cc(=O)[nH]3)CC2)c1	4	-51	95*	.	8	.	76*	81*
COc1ccc(/C=C/c2c(-c3ccc(OC)cc3)sc3cc(OC)c(OC)cc23)cc1	.	.	17	.	.	.	.	.
COc1cc(NC(=O)c2cc(-c3ccccc3)nc3c2cnn3C(C)C)cc(OC)c1OC	.	.	63*	26	.	29	28	.
COc1ccc(CN2CCNC(=O)C2CC(=O)NCCCC2CCCC2)c(C)c1C (stereo not drawn)	0	9	12	-3	2	-4	.	.
Cc1onc(-c2ccccc2)c1C(=O)NC(C)CCc1ccccc1 (stereo not drawn)	-5	15	15	-5	-1	1	.	.
O=C(Nc1cccc(-c2csc(Nc3ccccc3)n2)c1)c1cc([N+](=O)[O-])cc(C(F)(F)F)c1	2	42	1	8	39	58	.	.
CCCc1nn2c(=O)cc(COc3ccc(NC(=O)c4ccco4)cc3)nc2s1	-23	7	74*	0	-4	-4	0	.
O=C(Nc1cccc(-c2nc3ccccc3[nH]2)c1)c1cccc(NC(=O)c2ccco2)c1	-1	?	100*	56	21	99*	29	56*
CCCN1CCC(=O)N(CCN=[N+]=[N-])CC1	-7	-10	-15	-10	-1	-22	.	.
CC(=O)Nc1cc(C)nn1-c1nc(C)cc(C)n1	-1	-28	-44	3	3	-11	.	.
COc1ccccc1-n1cc([C@@H]2C[C@H]3CN(c4ccccc4)C(=O)[C@]34CCCN24)cn1	-4	53	77*	55	12	15	20	.
CCN(CC)CCN(C(=O)/C=C/c1cccs1)c1nc2ccc(F)cc2s1	-19	19	52*	10	-7	36	20	.
COc1ccc(CNCCC(c2ccc(F)cc2)c2ccc(OC(C)C)cc2)cc1OC (stereo not drawn)	23	43	93*	7	-8	21	34	76*
CC(C)(C)[C@]1(O)CCN2C[C@H]3c4ccccc4CCc4cccc(c43)[C@@H]2C1	.	30	66*	4	2	-4	36	84*
COc1cccc(-c2nc(N3CC(C)CC(C)C3)c3ccccc3n2)c1O (stereo not drawn)	-2	55*	61*	.	65*	.	14	.
CCCNC(=O)c1nnsc1S(=O)c1ccc(Cl)cc1 (stereo not drawn)	2	67*	97*	.	17	.	100*	2
Cn1c(CCNC(=O)c2ccco2)nc2cc(NC(=O)c3ccccc3Cl)ccc21	-2	6	-11	-13	1	-3	.	.
